Test results taken from ChEMBL document CHEMBL1137650, “An OXA-66/OXA-51-like carbapenemase and possibly an efflux pump are associated with resistance to imipenem in Acinetobacter baumannii” (2007).
≈ marks a conversion by molar mass, not a printed value.

Experiments:
Acinetobacter baumannii [1] = assay: Ratio of MIC for Acinetobacter baumannii ISAB ab8(r) to MIC for Acinetobacter baumannii ISAB ab8(r) in presence of […] ug/ml efflux pump inhibitor carbonyl cyanide m-chlorophenyl-hydrazone; format: functional
Acinetobacter baumannii [2] = assay: Ratio of MIC for Acinetobacter baumannii ISAB ab8(r) to MIC for Acinetobacter baumannii ISAB ab1254(r) in presence of […] ug/ml efflux pump inhibitor carbonyl cyanide m-chlorophenyl-hydrazone; format: functional
Acinetobacter baumannii [3] = assay: Antibacterial activity against imipenem-susceptible Acinetobacter baumannii ATCC 19606 by broth dilution method; format: functional; conditions: ATCC 19606 = CIP 70.34 = JCM 6841
Acinetobacter baumannii [4] = assay: Antibacterial activity against imipenem-susceptible Acinetobacter baumannii ab3 by broth dilution method; format: functional
Method in brief: (§1)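 Clinical isolates were collected at three Taiwan hospitals (1993–2003) and grown in tryptic soy broth at 37°C for 18 h. MIC by broth dilution following CLSI recommendations.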

Acinetobacter baumannii [5] = assay: Antibacterial activity against imipenem-susceptible Acinetobacter baumannii ab4 by broth dilution method; format: functional; method in brief: as §1
Acinetobacter baumannii [6] = assay: Antibacterial activity against imipenem-susceptible Acinetobacter baumannii ab8 by broth dilution method; format: functional; method in brief: as §1
Acinetobacter baumannii [7] = assay: Antibacterial activity against imipenem-susceptible Acinetobacter baumannii ab12 by broth dilution method; format: functional; method in brief: as §1
Acinetobacter baumannii [8] = assay: Antibacterial activity against imipenem-susceptible Acinetobacter baumannii ab20 by broth dilution method; format: functional; method in brief: as §1
Acinetobacter baumannii [9] = assay: Antibacterial activity against imipenem-susceptible Acinetobacter baumannii ab1308 by broth dilution method; format: functional
Method in brief: (§2)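 Clinical A. baumannii isolates collected at three Taiwanese hospitals, routinely grown in tryptic soy broth at 37°C for 18 h. MICs (μg ml⁻¹) were determined by broth dilution following CLSI recommendations, or by Etest strips following the manufacturer's instructions.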

Acinetobacter baumannii [10] = assay: Antibacterial activity against imipenem-susceptible Acinetobacter baumannii ab1254 by broth dilution method; format: functional; method in brief: as §1
Acinetobacter baumannii [11] = assay: Antibacterial activity against imipenem-susceptible Acinetobacter baumannii ab1316 by broth dilution method; format: functional; method in brief: as §2
Acinetobacter baumannii [12] = assay: Antibacterial activity against imipenem-intermediate Acinetobacter baumannii ab1297 by broth dilution method; format: functional; method in brief: as §2
Acinetobacter baumannii [13] = assay: Antibacterial activity against imipenem-resistant Acinetobacter baumannii ab1265 by broth dilution method; format: functional; method in brief: as §1
Acinetobacter baumannii [14] = assay: Antibacterial activity against imipenem-resistant Acinetobacter baumannii ab1266 by broth dilution method; format: functional; method in brief: as §1
Acinetobacter baumannii [15] = assay: Antibacterial activity against imipenem-resistant Acinetobacter baumannii abh9 by broth dilution method; format: functional; method in brief: as §1
Acinetobacter baumannii [16] = assay: Antibacterial activity against imipenem-resistant Acinetobacter baumannii abh11 by broth dilution method; format: functional; method in brief: as §1
Acinetobacter baumannii [17] = assay: Antibacterial activity against imipenem-resistant Acinetobacter baumannii abh13 by broth dilution method; format: functional; method in brief: as §1
Acinetobacter baumannii [18] = assay: Antibacterial activity against imipenem-resistant Acinetobacter baumannii abh14 by broth dilution method; format: functional; method in brief: as §1
Acinetobacter baumannii [19] = assay: Antibacterial activity against imipenem-resistant Acinetobacter baumannii abh17 by broth dilution method; format: functional; method in brief: as §1
Acinetobacter baumannii [20] = assay: Antibacterial activity against imipenem-resistant Acinetobacter baumannii abh18 by broth dilution method; format: functional; method in brief: as §1
Acinetobacter baumannii [21] = assay: Antibacterial activity against imipenem-resistant Acinetobacter baumannii abh20 by broth dilution method; format: functional; method in brief: as §1
Acinetobacter baumannii [22] = assay: Antibacterial activity against imipenem-resistant Acinetobacter baumannii abh26 by broth dilution method; format: functional; method in brief: as §1
Acinetobacter baumannii [23] = assay: Antibacterial activity against imipenem-resistant Acinetobacter baumannii abh29 by broth dilution method; format: functional; method in brief: as §1
Acinetobacter baumannii [24] = assay: Antibacterial activity against imipenem-resistant Acinetobacter baumannii abh36 by broth dilution method; format: functional; method in brief: as §1
Acinetobacter baumannii [25] = assay: Antibacterial activity against imipenem-resistant Acinetobacter baumannii abh37 by broth dilution method; format: functional; method in brief: as §1
Acinetobacter baumannii [26] = assay: Antibacterial activity against imipenem-resistant Acinetobacter baumannii abh39 by broth dilution method; format: functional; method in brief: as §1
Escherichia coli [27] = assay: Antibacterial activity against Escherichia coli TOP10 by Etest; format: functional
Method in brief: (§3)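 E. coli TOP10 carrying empty pBAD/Myc-His or pBAD/Myc-His with blaOXA-66 cloned from the named strain, grown at 37°C in LB with 50 μg/ml ampicillin to OD600 0.5. Plated on Mueller-Hinton agar with 50 μg/ml ampicillin and 0.002% arabinose for induction. Imipenem MIC read by Etest.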

Escherichia coli [28] = assay: Antibacterial activity against Escherichia coli TOP10 expressing imipenem-susceptible Acinetobacter baumannii ab1254 blaoxa-66 gene by Etest; format: functional; method in brief: as §3
Escherichia coli [29] = assay: Antibacterial activity against Escherichia coli TOP10 expressing imipenem-resistant Acinetobacter baumannii ab1266 blaoxa-66 gene by Etest; format: functional; method in brief: as §3
Acinetobacter baumannii [30] = assay: Antibacterial activity against imipenem-resistant Acinetobacter baumannii ISAB ab8(r) by broth dilution method; format: functional
Acinetobacter baumannii [31] = assay: Antibacterial activity against imipenem-resistant Acinetobacter baumannii ISAB ab1254(r) by broth dilution method; format: functional
Acinetobacter baumannii [32] = assay: Antibacterial activity against imipenem-resistant Acinetobacter baumannii ISAB ab1254(r) by broth dilution method in presence of 24 ug/ml efflux pump inhibitor carbonyl cyanide m-chlorophenyl-hydrazone; format: functional
Acinetobacter baumannii [33] = assay: microbe, parasite or virus in culture; conditions: ISAB ab8(r)
Acinetobacter baumannii [34] = assay: Antibacterial activity against imipenem-resistant Acinetobacter baumannii ISAB ab1254(r) by broth dilution method in presence of 2 ug/ml efflux pump inhibitor carbonyl cyanide m-chlorophenyl-hydrazone; format: functional
Acinetobacter baumannii [35] = assay: Ratio of MIC for Acinetobacter baumannii ISAB ab8(r) to MIC for Acinetobacter baumannii ISAB ab8(r) in presence of 2 ug/ml efflux pump inhibitor carbonyl cyanide m-chlorophenyl-hydrazone; format: functional
Acinetobacter baumannii [36] = assay: Ratio of MIC for Acinetobacter baumannii ISAB ab1254(r) to MIC for Acinetobacter baumannii ISAB […] in presence of 2 ug/ml efflux pump inhibitor carbonyl cyanide m-chlorophenyl-hydrazone; format: functional
Acinetobacter baumannii [37] = assay: Antibacterial activity against imipenem-resistant Acinetobacter baumannii ISAB ab8(r) by broth dilution method in presence of 2 ug/ml efflux pump inhibitor carbonyl cyanide m-chlorophenyl-hydrazone; format: functional

| SMILES | MIC (Acinetobacter baumannii [4]) | MIC (Acinetobacter baumannii [5]) | MIC (Acinetobacter baumannii [6]) | MIC (Acinetobacter baumannii [7]) | MIC (Acinetobacter baumannii [8]) | MIC (Acinetobacter baumannii [9]) | MIC (Acinetobacter baumannii [10]) | MIC (Acinetobacter baumannii [11]) | MIC (Acinetobacter baumannii [12]) | MIC (Acinetobacter baumannii [13]) | MIC (Acinetobacter baumannii [14]) | MIC (Acinetobacter baumannii [15]) | MIC (Acinetobacter baumannii [16]) | MIC (Acinetobacter baumannii [17]) | MIC (Acinetobacter baumannii [18]) | MIC (Acinetobacter baumannii [19]) | MIC (Acinetobacter baumannii [20]) | MIC (Acinetobacter baumannii [21]) | MIC (Acinetobacter baumannii [22]) | MIC (Acinetobacter baumannii [23]) | further results |
| --- | --- | --- | --- | --- | --- | --- | --- | --- | --- | --- | --- | --- | --- | --- | --- | --- | --- | --- | --- | --- | --- |
| C[C@@H](O)[C@H]1C(=O)N2C(C(=O)O)=C(SCCNC=N)C[C@H]12 [IMIPENEM ANHYDROUS] | 1 µg/mL (≈ 3.34 µM) | 1 µg/mL (≈ 3.34 µM) | 1 µg/mL (≈ 3.34 µM) | 1 µg/mL (≈ 3.34 µM) | 1.5 µg/mL (≈ 5.01 µM) | 2 µg/mL (≈ 6.68 µM) | 3 µg/mL (≈ 10 µM) | 3 µg/mL (≈ 10 µM) | 8 µg/mL (≈ 26.7 µM) | > 32 µg/mL | > 32 µg/mL | 32 µg/mL (≈ 107 µM) | 32 µg/mL (≈ 107 µM) | 32 µg/mL (≈ 107 µM) | 32 µg/mL (≈ 107 µM) | 32 µg/mL (≈ 107 µM) | 32 µg/mL (≈ 107 µM) | 32 µg/mL (≈ 107 µM) | 32 µg/mL (≈ 107 µM) | 32 µg/mL (≈ 107 µM) | fold change (FC) (Acinetobacter baumannii [1]): 4; fold change (FC) (Acinetobacter baumannii [2]): 8; MIC (Acinetobacter baumannii [3]): 0.38 µg/mL (≈ 1.27 µM); MIC (Acinetobacter baumannii [24]): 32 µg/mL (≈ 107 µM); MIC (Acinetobacter baumannii [25]): 32 µg/mL (≈ 107 µM); MIC (Acinetobacter baumannii [26]): 32 µg/mL (≈ 107 µM); MIC (Escherichia coli [27]): 0.19 µg/mL (≈ 0.635 µM); MIC (Escherichia coli [28]): 0.75 µg/mL (≈ 2.51 µM); MIC (Escherichia coli [29]): 1.5 µg/mL (≈ 5.01 µM); MIC (Acinetobacter baumannii [30]): 256 µg/mL (≈ 855 µM); MIC (Acinetobacter baumannii [31]): 128 µg/mL (≈ 428 µM); MIC (Acinetobacter baumannii [32]): 16 µg/mL; MIC (Acinetobacter baumannii [33]): 64 µg/mL (≈ 214 µM) |
| C[C@@H](O)[C@H]1C(=O)N2C(C(=O)O)=C(S[C@@H]3CN[C@H](C(=O)N(C)C)C3)[C@H](C)[C@H]12 [MEROPENEM] | 0.38 µg/mL (≈ 0.991 µM) | 0.5 µg/mL (≈ 1.3 µM) | 0.5 µg/mL (≈ 1.3 µM) | 0.5 µg/mL (≈ 1.3 µM) | 0.75 µg/mL (≈ 1.96 µM) | 0.75 µg/mL (≈ 1.96 µM) | 0.75 µg/mL (≈ 1.96 µM) | 1.5 µg/mL (≈ 3.91 µM) | 32 µg/mL (≈ 83.4 µM) | > 32 µg/mL | > 32 µg/mL | > 32 µg/mL | > 32 µg/mL | > 32 µg/mL | > 32 µg/mL | 16 µg/mL (≈ 41.7 µM) | 32 µg/mL (≈ 83.4 µM) | 32 µg/mL (≈ 83.4 µM) | 32 µg/mL (≈ 83.4 µM) | > 32 µg/mL | MIC (Acinetobacter baumannii [34]): 3 µg/mL; fold change (FC) (Acinetobacter baumannii [35]): 2; fold change (FC) (Acinetobacter baumannii [36]): 2; MIC (Acinetobacter baumannii [24]): > 32 µg/mL; MIC (Acinetobacter baumannii [25]): 32 µg/mL (≈ 83.4 µM); MIC (Acinetobacter baumannii [26]): 32 µg/mL (≈ 83.4 µM); MIC (Acinetobacter baumannii [30]): 8 µg/mL (≈ 20.9 µM); MIC (Acinetobacter baumannii [31]): 6 µg/mL (≈ 15.6 µM); MIC (Acinetobacter baumannii [37]): 4 µg/mL |
